Screens (PubChem)
A selection: hits, their analogues and other compounds. The true share with any hit is near 4.4%.
MsrA inhibitor = bovine MsrA enzyme inhibitors, primary screen, biochemical, absorbance, HTS. inhibition, % at 15.5 µM. purified bovine MsrA, absorbance read-out. Methionine sulfoxide reductase A (Bos taurus). actives 0.75% (n = 360,000)
Tb MetRS inh = T. brucei MetRS inhibitors, primary screen, biochemical, luminescence; purified T. brucei MetRS, ATP depletion, Kinase-Glo luminescence; inhibition, % at 11.9 µM; actives 0.4% (n = 360,000); AID 624268, 2012;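 active = inhibition above a per-plate cutoff of the control wells' mean inhibition plus 3 SD, cut at about 5.5% in these data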
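Material – parasite MetRS enzyme · Medium – HEPES-MgCl2-KCl buffer plus DTT, spermine, BSA, pyrophosphatase · Reagent – ATP, methionine and E. coli bulk tRNA substrates · Times – 15 min enzyme-compound preincubation, 2 h reaction, 10 min detection, 25 °C · Measured by – luminescence of leftover ATP · Evaluation – percent inhibition relative to median high and low control wells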
AHR act = AHR activators, primary screen, cell-based, luminescence, luciferase reporter, human | actives 2.5% (n = 320,000) | activation, % at 5 µM | AHR-responsive luciferase reporter cells | AID 2796, 2010; in the data active = activation above about 47%
HTR2A ag = mouse Htr2a agonists via beta-arrestin recruitment, primary screen, cell-based, luminescence; 5-hydroxytryptamine receptor 2A (Mus musculus), P35363; CHO-K1 mHTR2A beta-arrestin complementation; percent of 30 µM serotonin response; activation, % at 7.6 µM; actives 0.66% (n = 360,000);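 active = activation above a run cutoff, the mean activation of all tested compounds plus 3 SD, cut at about 14% in these data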
bovine MsrA act = bovine MsrA enzyme activators, primary screen, biochemical, absorbance, HTS; AID 602163, 2012; actives 0.3% (n = 360,000); activation, % at 10.6 µM; purified bovine MsrA, absorbance read-out; in the data active = activation above about 7.5%
AI-2 QS modul = Vibrio harveyi AI-2 quorum sensing modulators, primary screen, JMH597 strain, luminescence/OD600 ratio. activity change, % at 7.5 µM. Vibrio harveyi JMH597 AI-2 luminescence/OD600 ratio, 9 h; stronger effect = lower value; strain lacks LuxN and CqsS sensors; 0 = neutral-control median. AID 2094, 2009. actives 0.4% (n = 300,000); in the data active = activity change below about -75%, passing the limit was not always enough;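 also: luminescence divided by OD600 gain over 9 h not by final OD600 alone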
MsrA conf = bovine MsrA inhibitors, retest, confirmation, biochemical, absorbance, HTS; shares compounds with MsrA inhibitor; purified bovine MsrA, absorbance read-out; inhibition, % at 15.5 µM; actives 41% (n = 2,300);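 also: coupled to thioredoxin reductase with NADPH and selenocystamine and DMSO as substrate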
Large screens that a line does not name were inactive (follow-up assays come after a bar, where shown). Rule as the data show it, unless noted: active = inhibition above about 4.5%; inactive = the rest.

Cc1[nH]c2ccccc2c1/C=N/NC(=O)c1ccc(N)cc1	MsrA inhibitor 5.5 | MsrA conf 4.7
O=C(N/N=C/c1ccc(O)cc1)c1[nH]c2ccc(Br)cc2c1-c1ccccc1	none
COc1ccc(CCN2C(=O)C(O)=C(C(=O)c3ccco3)C2c2cccs2)cc1OC (centres undefined)	MsrA inhibitor 4.7 | MsrA conf inactive
CC(=O)c1c(C(=O)O)c2ccccc2[nH]c1=O	MsrA inhibitor 5.1 | MsrA conf inactive
COc1ccc(C2CC(=O)C(c3cc(OC)c(OC)c(OC)c3)=CN2Cc2ccccc2)cc1 (centres undefined)	none (no result: Tb MetRS inh, AHR act, HTR2A ag, bovine MsrA act, AI-2 QS modul)
COc1cc(/C=N/NC(=S)NCCN2CCOCC2)cc(OC)c1O	MsrA inhibitor 5.2 | MsrA conf 5.7
COc1cc([N+](=O)[O-])ccc1NC(=O)Nn1cnnc1	none
Cc1ccc(C(=O)C2=C(O)C(=O)N(CCCN3CCOCC3)C23C(=O)N(C)c2ccccc23)o1 (centres undefined)	MsrA inhibitor 10 | MsrA conf 6.2
Cc1cc(C)nc(Nc2ncc(O)n2-c2ccc(C)c(Cl)c2)n1	MsrA inhibitor 9.1, AHR act 57 | MsrA conf 5.4
Cc1cc(-c2ccc(/C=N/n3cnnc3)o2)ccc1Cl	MsrA inhibitor 4.8 | MsrA conf inactive
O=C1N/C(=N\S(=O)(=O)Cc2ccccc2)S/C1=C/c1cccc([N+](=O)[O-])c1	MsrA inhibitor 5.6 | MsrA conf inactive
COc1cccc(C(=O)O/N=C(\N)c2ccccn2)c1OC	none
COC(=O)[C@]12C[C@H](CC(=O)NCCC(C)C)C(=O)N(CCC3=CCCCC3)C1=C[C@H](C(C)(C)C)O[C@@H]2C	none (no result: Tb MetRS inh, AHR act, HTR2A ag, bovine MsrA act, AI-2 QS modul)
CC(C)C(NC(=O)c1c(F)cccc1F)C(=O)NCc1ccc(S(=O)(=O)N2CCOCC2)cc1 (centres undefined)	none (no result: AI-2 QS modul)
O=C(COc1ccc(Br)cc1Cl)NNC(=O)c1ccccc1	none (no result: AI-2 QS modul)
N#C/C(=C/c1cccnc1)c1ccccc1	MsrA inhibitor 6.5 | MsrA conf inactive
Cc1ccc(C(=O)N/N=C/C=C/c2ccccc2)o1	MsrA inhibitor 8.8 | MsrA conf 8.2
Nc1nc(N)c2sc3nc(C(F)(F)F)cc(C(F)(F)F)c3c2n1	MsrA inhibitor 7.5 | MsrA conf inactive
NNc1nc2sc3c(c2c(=O)n1Cc1ccccc1)CCC3	none
CCN(CC)S(=O)(=O)c1ccc(OC)c(NC(=O)c2ccc3c(c2)OCO3)c1	none
CCCS(=O)(=O)NC(=O)C1(C)CCN(C(=O)c2cncc(Br)c2)C1 (centres undefined)	none (no result: AHR act, AI-2 QS modul)
COc1ccc(-c2cc3ccc(OC(C)C(=O)O)cc3oc2=O)cc1 (centres undefined)	MsrA inhibitor 5.7 (no result: AHR act) | MsrA conf inactive
Cc1ccc2c(ccc[n+]2CC(=O)c2ccccc2)c1	none
Cc1ccc(S(=O)(=O)N/N=C/c2cc(Br)ccc2O)cc1	MsrA inhibitor 4.9 | MsrA conf inactive
CCCc1cc(C(=O)Nc2ccccc2C(=O)OC)no1	none
N#C/C(=C\c1ccco1)C(=O)Nc1cccc2ncccc12	MsrA inhibitor 6.0 | MsrA conf 5.3
CC1(C)CC(=O)c2sc(NC(=O)CN3CCCCC3)nc2C1	MsrA inhibitor 5.2 | MsrA conf inactive
O=C1c2cccc3c([N+](=O)[O-])ccc(c23)C(=O)N1c1ccc(Cl)cn1	none
OCCCNc1ncnc2c1ncn2[C@H]1CN(C2CCCC2)C[C@@H](CO)O1	none (no result: AHR act, AI-2 QS modul)
CCn1c(=S)[nH]c2scc(-c3cccs3)c2c1=O	none (no result: AHR act)
OC(c1ccccc1)(c1ccccc1)C1CCN(CCCOc2cccc(F)c2)CC1	none (no result: Tb MetRS inh, AHR act, HTR2A ag, bovine MsrA act, AI-2 QS modul)
CCOc1ccc(/C=C/C2=NNC(=O)CC2)cc1	MsrA inhibitor 6.7 | MsrA conf inactive
Cn1cc(C(=O)N/N=C/C=C/c2ccccc2)ccc1=O	MsrA inhibitor 9.7 | MsrA conf 5.1
